The target of assay [1] is T1, Sigma intracellular receptor 2 (Rattus norvegicus, UniProt Q5U3Y7).
T1 sequence (Q5U3Y7 whole entry): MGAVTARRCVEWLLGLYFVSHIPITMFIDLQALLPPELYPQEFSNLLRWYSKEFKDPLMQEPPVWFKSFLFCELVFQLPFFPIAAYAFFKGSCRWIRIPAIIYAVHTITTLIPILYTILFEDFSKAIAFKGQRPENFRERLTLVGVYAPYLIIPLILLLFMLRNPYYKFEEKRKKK
Description: Displacement of [3H]DTG from sigma2 receptor in rat liver membranes after 120 mins by scintillation counting method. It counts as cell membranes.

Assay [2] concerns Mus musculus. Description: Anti-inflammatory activity against C57BL/6 mouse model of MOG-induced autoimmune encephalomyelitis assessed as reduction in immune cell infiltration in to lumbar spinal cord at 100 uL of 20 uM solution administered ip starting from day 1 post immunization and measured 9 to 16 days post Mycobacterium tuberculosis H37Ra/MOG immunization by hematoxylin and eosin staining based microscopic method. It counts as functional, organism-based. Put shortly:
(§1)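 C57BL/6 wild-type mice, 8–12 weeks old, were kept under SPF conditions and immunized with MOG peptide. From day 1 after immunization they received a daily ip injection of 100 µl of a 20 µM solution; controls received PBS. Clinical signs were checked daily. Tissues were taken at disease peak, days 12–15 after immunization.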

In assay [3] the target is T2, Sigma intracellular receptor 2 (Rattus norvegicus) (UniProt Q5U3Y7).
T2 sequence (whole entry): T1 sequence (Q5U3Y7 whole entry)
Description: Displacement of [3H]DTG from sigma2 receptor in rat liver membranes at 1 uM after 120 mins by scintillation counting method relative to control. It counts as cell membranes.

Assay [4] deals with Dendritic cell. Description: Anti-inflammatory activity in PMA/ionomycin-stimulated human PBMC-derived dendritic cells assessed as reduction in IFNgamma production at 5 ug/ml treated for 48 hrs starting from 12 hrs post PMA/ionomycin stimulation by flow cytometry. It counts as functional, cell-based. Put shortly: (§2)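 PBMC were prepared from heparinized blood of healthy donors by Ficoll gradient, and DC or T cells were negatively enriched with magnetic kits. Cells were activated 12 h with PMA (5 ng/ml) plus ionomycin (500 ng/ml), then cultured 48 h with compound or PBS. Flow cytometry was gated on HLA-DR⁺CD11c⁺ for DC and CD3⁺ for T cells, with intracellular IFN-γ; n=3 donors.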

For assay [5], the system named is T-cell. Description: Anti-inflammatory activity in PMA/ionomycin-stimulated human PBMC-derived T cells assessed as reduction in IFNgamma production at 5 ug/ml treated for 48 hrs starting from 12 hrs post PMA/ionomycin stimulation by flow cytometry. It counts as functional, cell-based. Put shortly: as §2
In assay [6] the test system is Mus musculus. Description: Anti-inflammatory activity against C57BL/6 mouse model of MOG-induced autoimmune encephalomyelitis assessed as inhibition of development of clinical symptoms at 100 uL of 20 uM solution administered ip starting from day 1 post immunization and measured 9 to 16 days post Mycobacterium tuberculosis H37Ra/MOG immunization. It counts as functional, organism-based. Put shortly: as §1

Assay [7] deals with Mus musculus. Description: Anti-inflammatory activity against C57BL/6 mouse model of MOG-induced autoimmune encephalomyelitis assessed as reduction in inflammatory foci in lumbar spinal cord at 100 uL of 20 uM solution administered ip starting from day 1 post immunization and measured 9 to 16 days post Mycobacterium tuberculosis H37Ra/MOG immunization by hematoxylin and eosin staining based microscopic method. It counts as functional, organism-based. Put shortly:
as §1

The test system of assay [8] is Mus musculus. Description: Anti-inflammatory activity against C57BL/6 mouse model of MOG-induced autoimmune encephalomyelitis assessed as reduction in TH17 cell population in lumbar spinal cord at 100 uL of 20 uM solution administered ip starting from day 1 post immunization and measured 9 to 16 days post Mycobacterium tuberculosis H37Ra/MOG immunization by immunofluorescence microscopic method. It counts as functional, organism-based. Put shortly:
as §1

Assay [9] deals with T-cell. Description: Inhibition of PMA/ionomycin-stimulated C57BL/6 mouse T cells activation assessed as CD44-positive cells at 5 ug/ml treated for 48 hrs starting from 12 hrs post PMA/ionomycin stimulation by flow cytometry (reference value: 9.6%). It counts as functional. Further details: scale not given: the % may be the effect or the level left.
The test system of assay [10] is T-cell. Description: Inhibition of PMA/ionomycin-stimulated C57BL/6 mouse T cells activation assessed as CD69-positive cells at 5 ug/ml treated for 48 hrs starting from 12 hrs post PMA/ionomycin stimulation by flow cytometry (reference value: 37.2%). It counts as functional. The arrangement: scale not given: the % may be the effect or the level left.
Assay [11] relates to Mus musculus. Description: Anti-inflammatory activity against C57BL/6 mouse model of MOG-induced autoimmune encephalomyelitis assessed as CD45-positive leukocytes at 100 uL of 20 uM solution administered ip starting from day 1 post immunization and measured 9 to 16 days post Mycobacterium tuberculosis H37Ra/MOG immunization by flow cytometry (reference value: 4.4%). It counts as functional. Put shortly:
as §1

In assay [12] the test system is Dendritic cell. Description: Immunomodulatory activity in PMA/ionomycin-stimulated C57BL/6 mouse bone marrow derived dendritic cells assessed as increase in IL-10 production at 5 ug/ml treated for 48 hrs starting from 12 hrs post PMA/ionomycin stimulation. It counts as functional, cell-based.
In assay [13] the test system is T-cell. Description: Immunomodulatory activity in PMA/ionomycin-stimulated human PBMC-derived T cells assessed as increase in IL-10 production at 5 ug/ml treated for 48 hrs starting from 12 hrs post PMA/ionomycin stimulation. It counts as functional, cell-based. Put shortly:
(§3)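 Human PBMC-derived cells from healthy donors were activated with PMA (5 ng/ml) plus ionomycin (500 ng/ml), then cultured with compound or PBS. Cytokines were quantified in the culture supernatants; n=3 donors.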

Assay [14] concerns T-cell. Description: Anti-inflammatory activity in PMA/ionomycin-stimulated C57BL/6 mouse T cells assessed as reduction in IFNgamma production at 5 ug/ml treated for 48 hrs starting from 12 hrs post PMA/ionomycin stimulation by flow cytometry. It counts as functional, cell-based. Put shortly:
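Total T cells were isolated from wild-type mouse lymph nodes with a Pan T cell kit. Cells were activated 12 h with PMA (5 ng/ml) plus ionomycin (500 ng/ml), then cultured 48 h with compound or PBS. Analysis was by flow cytometry gated on CD3, with intracellular IFN-γ after permeabilization; n=5 mice.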

Assay [15] relates to T-cell. Description: Immunomodulatory activity in PMA/ionomycin-stimulated C57BL/6 mouse T cells assessed as increase in IL-10 production at 5 ug/ml treated for 48 hrs starting from 12 hrs post PMA/ionomycin stimulation. It counts as functional, cell-based. Put shortly:
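Mouse lymph-node T cells were activated 12 h with PMA (5 ng/ml) plus ionomycin (500 ng/ml), then cultured 48 h with compound or PBS. Secreted cytokines were measured in the culture supernatants; n=5 mice per group.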

For assay [16], the system named is Dendritic cell. Description: Anti-inflammatory activity in PMA/ionomycin-stimulated C57BL/6 mouse bone marrow derived dendritic cells assessed as reduction in IFNgamma production at 5 ug/ml treated for 48 hrs starting from 12 hrs post PMA/ionomycin stimulation by flow cytometry. It counts as functional, cell-based. Put shortly:
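Bone marrow from tibias and femurs was cultured 9 days with GM-CSF (150 U/ml) and IL-4 (75 U/ml). From day 7 to day 9, cells were stimulated with PMA (5 ng/ml) plus ionomycin (500 ng/ml) with or without compound. On day 9, cells were gated on MHC-II⁺CD11c⁺ and stained for intracellular IFN-γ; n=5 mice.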

Assay [17] has as its system Dendritic cell. Description: Immunomodulatory activity in PMA/ionomycin-stimulated human PBMC-derived dendritic cells assessed as increase in IL-10 production at 5 ug/ml treated for 48 hrs starting from 12 hrs post PMA/ionomycin stimulation. It counts as functional, cell-based. Put shortly:
as §3

SMILES strings stand for the structures. Calls of active or inactive are those of the source. The calls are words filed in the database; no cut-off is given here.

Turning to `CCCCN1CCN(C(=O)Cc2ccc(Cl)c(Cl)c2)[C@@H]2[C@@H](N3CCCC3)CCC[C@@H]21` (racemic), in assay [1], the Ki was 1300 nM.
With `O=C(Cc1ccc(Cl)c(Cl)c1)N1CCN[C@H]2CCC[C@H](N3CCCC3)[C@H]21` (racemic), the result in assay [2], in [7] and in assay [8] was Active. The inhibition in assay [3] came to 5%. For the same compound, the result in [4] and in [5] was inactive. Besides, the inhibition entry in assay [6] was “Active”. The values for the Activity in [9], in [10] and in assay [11] were 7.6%, 25.6% and 0.5%, respectively.
For the compound `CN1CCN(C(=O)Cc2ccc(Cl)c(Cl)c2)[C@H]2[C@@H]1CCC[C@@H]2N1CCCC1`, the inhibition in assay [3] worked out at 4%.
On the same count and under the same terms, in the case of `O=C(Cc1ccc(Cl)c(Cl)c1)N1CCN(CCCCF)[C@H]2CCC[C@H](N3CCCC3)[C@H]21` (racemic) it was 8%.
The same measure, in the same setting: in the case of `CC(C)(C)OC(=O)N1CCN(C(=O)Cc2ccc(Cl)c(Cl)c2)[C@@H]2[C@@H](N3CCCC3)CCC[C@@H]21` (racemic) it was 16%.
Still for that read-out and setting: in the case of `O=C(Cc1ccc(Cl)c(Cl)c1)N1CCN(CCF)[C@H]2CCC[C@H](N3CCCC3)[C@H]21` (racemic) it was 3%; in that of `CCN1CCN(C(=O)Cc2ccc(Cl)c(Cl)c2)[C@H]2[C@@H]1CCC[C@@H]2N1CCCC1` (relative stereo), 16%.
`CCCN1CCN(C(=O)Cc2ccc(Cl)c(Cl)c2)[C@@H]2[C@@H](N3CCCC3)CCC[C@@H]21` (racemic) registered an inhibition constant (Ki) in assay [1] of 2400 nM.
In the case of `O=C(Cc1ccc(Cl)c(Cl)c1)N1CCN(Cc2ccc(F)cc2)[C@H]2CCC[C@H](N3CCCC3)[C@H]21` (racemic), the inhibition in assay [3] was found to be 0%.
Take `O=C(Cc1ccc(Cl)c(Cl)c1)N1CCN(Cc2cn(CCF)nn2)[C@H]2CCC[C@H](N3CCCC3)[C@H]21` (racemic): the outcome in assay [2], in assay [12], in [13], in [4], in assay [14] and in assay [5] was Active. Moreover, the outcome in assay [7], in [8], in assay [15], in [16] and in assay [17] was Active. In addition, in [3], the inhibition amounted to 0%. For the same compound, the inhibition result in [6] was “Active”. Further, the values for the Activity in [9], in [10] and in assay [11] were 10.4%, 14.8% and 0.2%, respectively.
Consider `COC(=O)N1CCN(C(=O)Cc2ccc(Cl)c(Cl)c2)[C@@H]2[C@@H](N3CCCC3)CCC[C@@H]21` (racemic), for which the inhibition in assay [3] is 8%.
`O=C(Cc1ccc(Cl)c(Cl)c1)N1CCN(C(=O)COCCF)[C@H]2CCC[C@H](N3CCCC3)[C@H]21` (relative stereo) registered an inhibition in assay [3] of 0%.

These data come from ChEMBL document CHEMBL4371059 (J Med Chem, 2019).
